Activity calls are given as the source filed them. The rule behind the calls is not given here.
Tests used:
[1] = tested on: Bacillus subtilis; assay: Antibacterial activity against Bacillus subtilis at 91 ug/ml measured up to 24 hrs by spectrophotometry; format: functional, organism-based
Summary of the method: (§1)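 Compound suspended in water with 0.1% Me2SO and added to tube cultures of the bacterium growing on glucose minimal medium, to a maximum final concentration of 91 μg/ml. Growth followed by periodic absorbance readings at 540 nm over 24 hr of incubation. Complete inhibition scored at concentration limits of 1 and 91 μg/ml.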

[2] = tested on: Pseudomonas fluorescens; assay: Antibacterial activity against Pseudomonas fluorescens at 91 ug/ml measured up to 24 hrs by spectrophotometry; format: functional, organism-based; summary of the method: as §1
[3] = tested on: KB; assay: Growth inhibition of human KB cells at 150 ug/ml after 7 days by microscopy; format: functional, cell-based
[4] = tested on: KB; assay: Growth inhibition of human KB cells at 25 ug/ml after 7 days by microscopy
[5] = tested on: KB; assay: Growth inhibition of human KB cells at 25 to 100 ug/ml after 7 days by microscopy; format: functional, cell-based
[6] = tested on: KB; assay: Growth inhibition of human KB cells at 12 ug/ml after 7 days by microscopy; format: functional, cell-based
[7] = tested on: L1210; assay: Antitumor activity against mouse L1210 cells allografted in BDF1 mouse assessed as increase in life span at 0.2 mg, ip qd for 5 days relative to control; format: functional
Summary of the method: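 Female BDF1 mice, 35 days old, ten per group, given 1 × 10⁶ viable L1210 cells ip on day 0. Treatment on days 1–5 was 0.2 mg per injection ip, once daily (1 mg total), suspended in saline with 0.05% carboxymethylcellulose. Controls received carrier only. Readout was the ratio of mean survival time (days) of treated to control mice (T/C).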

[8] = tested on: KB; assay: Growth inhibition of human KB cells at < 25 ug/ml after 7 days by microscopy; format: functional
[9] = tested on: Staphylococcus aureus; assay: Antibacterial activity against Staphylococcus aureus clinical isolate at 91 ug/ml measured up to 24 hrs by spectrophotometry; format: functional, organism-based
Summary of the method: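 A recent clinical isolate was grown in tube cultures of nutrient broth. Compound was suspended in water containing 0.1% Me2SO and added to a maximum final concentration of 91 μg/ml. Absorbance at 540 nm was read periodically during 24 hr of incubation.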

[10] = tested on: KB; assay: Growth inhibition of human KB cells at 25 ug/ml after 7 days by microscopy; format: functional; settings: 168 h, read-out: GI
[11] = tested on: KB; assay: Growth inhibition of human KB cells at 10 ug/ml after 7 days by microscopy; format: functional; settings: 168 h, read-out: GI
[12] = tested on: KB; assay: Growth inhibition of human KB cells at 50 ug/ml after 7 days by microscopy; format: functional; settings: 168 h, read-out: GI

Structure (SMILES) | growth inhibition (GI) [1] | growth inhibition (GI) [2] | also measured
COc1cc2c(cc1OC)-c1nc(N)sc1CC2 | Active | inactive | growth inhibition (GI) [3]: Active; growth inhibition (GI) [4]: 50%
COc1cc2c(cc1OC)-c1oncc1CC2 | Active | inactive | growth inhibition (GI) [5]: inactive
Oc1cc2c(cc1O)-c1[nH]ncc1CC2 | Active | inactive | growth inhibition (GI) [6]: Active; Ratio [7]: 1.14; growth inhibition (GI) [8]: 50%
COc1cc2c(cc1OC)-c1c(cnn1[C@H]1O[C@H](COC(C)=O)[C@@H](OC(C)=O)[C@H](OC(C)=O)[C@H]1OC(C)=O)CC2 | inactive | inactive | –
Oc1ccc(-n2ncc3c2-c2cc(O)c(O)cc2CC3)cc1 | inactive | inactive | –
COc1ccc(-n2ncc3c2-c2cc(OC)c(OC)cc2CC3)cc1 | Active | inactive | growth inhibition (GI) [5]: inactive
COc1ccc2c3c(ccc2c1)-c1c(cnn1[C@H]1O[C@H](COC(C)=O)[C@@H](OC(C)=O)[C@H](OC(C)=O)[C@H]1OC(C)=O)CC3 | Active | inactive | growth inhibition (GI) [8]: 50%
COc1cc2c(cc1OC)C1=NNC(=O)[C@@]1(C)CC2 | Active | inactive | growth inhibition (GI) [4]: 50%
COc1ccc2c(c1)CCc1cnn([C@H]3O[C@H](COC(C)=O)[C@@H](OC(C)=O)[C@H](OC(C)=O)[C@H]3OC(C)=O)c1-2 | Active | Active | growth inhibition (GI) [9]: Active; growth inhibition (GI) [4]: 50%
Oc1ccc2c(c1)CCc1cnn(-c3ccccc3)c1-2 | inactive | inactive | –
COc1cc2c(cc1OC)-c1nocc1CC2 | inactive | inactive | –
C=CCNc1nc2c(s1)CCc1cc(OC)c(OC)cc1-2 | Active | inactive | inhibition of growth at 25 µg/mL [10]: 50%; growth inhibition (GI) [3]: Active
COc1cc2c(cc1OC)C1=NN(c3ccccc3)C(=O)[C@H]1CC2 | inactive | inactive | –
Oc1cc2ccc3c(c2cc1O)CCc1cnn(-c2ccc(F)cc2)c1-3 | Active | inactive | inhibition of growth at 10 µg/mL [11]: 50%; growth inhibition (GI) [8]: 50%
COc1cc2c(cc1OC)-c1c(cnn1-c1ccccc1)CC2 | Active | inactive | –
COc1cc2c(cc1OC)C1=NNC(=O)[C@H]1CC2 | inactive | inactive | –
COc1ccc2c(c1)CC[C@@H]1C(=O)NN=C21 | Active | inactive | growth inhibition (GI) [4]: 50%
COc1cc2c(cc1OC)-c1c(cnn1S(=O)(=O)c1ccc(C)cc1)CC2 | inactive | inactive | –
COc1ccc2c(c1)CCc1cnn(-c3ccccc3)c1-2 | Active | inactive | –
Oc1cc2c(cc1O)-c1c(cnn1-c1ccccc1)CC2 | Active | inactive | growth inhibition (GI) [8]: 50%
COc1cc2c(cc1OC)-c1nc(C)sc1CC2 | inactive | inactive | –
COc1cc2c(cc1OC)-c1[nH]ncc1CC2 | Active | inactive | inhibition of growth at 25 µg/mL [10]: 50%; inhibition of growth at 50 µg/mL [12]: 69%
COc1cc2ccc3c(c2cc1OC)CCc1cn[nH]c1-3 | Active | inactive | growth inhibition (GI) [5]: inactive
COc1cc2ccc3c(c2cc1OC)CCc1cnn(-c2ccc(F)cc2)c1-3 | inactive | inactive | –
COc1cc2c(cc1OC)C1=NN(c3ccc(F)cc3)C(=O)[C@H]1CC2 | inactive | inactive | –
COc1cc2ccc3c(c2cc1OC)CCc1cnoc1-3 | Active | inactive | –
Oc1cc2ccc3c(c2cc1O)CCc1cn[nH]c1-3 | inactive | inactive | –
COc1ccc2c3c(ccc2c1)-c1c(cnn1[C@H]1O[C@H](CO)[C@@H](O)[C@H](O)[C@H]1O)CC3 | inactive | inactive | –
COc1cc2c(cc1OC)-c1c(cnn1[C@H]1O[C@H](CO)[C@@H](O)[C@H](O)[C@H]1O)CC2 | inactive | inactive | –
COc1cc2c(cc1OC)-c1nc(Nc3ccccc3)sc1CC2 | Active | inactive | growth inhibition (GI) [4]: 50%

Source: ChEMBL document CHEMBL3271987, “Novel pyrazolo, isoxazolo, and thiazolo steroidal systems and model analogs containing dimethyoxylaryl (or dihydroxylaryl) groups and derivatives. Synthesis, spectral properties, and biological activity” (1976)
